Assay outcomes as filed in PubChem BioAssay.
AF4-AF9 inh: inhibitors of human MLL-AF4/AF9 interaction | P42568 | AlphaScreen, biotin-AF4 peptide binding to FLAG-AF9 | inhibition, % at 10 µM | hit rate 0.47% among 350,000 | AID 651704;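 active = every replicate reaching a set inhibition limit, whatever the replicate mean, cut at about 25% in these data; inconclusive = mean inhibition reaches that limit but some replicates miss it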;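 note: 0% = plate neutral control median and 100% = total signal loss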
rRNA inh HTS: selective bacterial rRNA inhibition in E. coli | E. coli WT GFP vs humanized-ribosome RFP mutants, fluorescence, 24 h; stronger effect = lower value; DMSO median 0, no signal -100 | GFP signal change (wild-type ribosome), % (test concentration not listed) | hit rate 1.6% among 350,000 | AID 720706;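 active = significant combined selectivity score with lowered wild-type GFP, culture density cut under 30%, mutant RFP and density less affected; inactive = any of these conditions unmet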
RAD52 anneal inh: inhibitors of human RAD52 DNA annealing | recombinant RAD52 DNA annealing, FRET fluorescence | inhibition, % at 18.7 µM | hit rate 0.46% among 360,000;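 active = every replicate showing at least 50% inhibition; inconclusive = mean inhibition at least 50% but not in every replicate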
Target sequence (P43351 whole entry, looked up): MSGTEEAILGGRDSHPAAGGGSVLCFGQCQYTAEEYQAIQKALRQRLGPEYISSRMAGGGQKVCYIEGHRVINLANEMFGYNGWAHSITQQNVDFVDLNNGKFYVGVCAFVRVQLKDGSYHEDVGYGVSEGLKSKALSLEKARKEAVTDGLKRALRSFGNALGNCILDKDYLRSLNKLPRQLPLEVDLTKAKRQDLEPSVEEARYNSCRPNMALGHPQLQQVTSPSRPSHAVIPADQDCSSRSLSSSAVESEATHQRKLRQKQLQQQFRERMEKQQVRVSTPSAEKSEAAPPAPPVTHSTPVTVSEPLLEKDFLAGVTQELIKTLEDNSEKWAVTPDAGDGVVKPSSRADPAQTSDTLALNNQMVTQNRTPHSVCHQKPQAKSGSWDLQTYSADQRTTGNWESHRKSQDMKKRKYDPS
E-sel inducer: E-selectin induction on HUVECs; HUVEC E-selectin immunofluorescence imaging; normalized: neutral wells 0, TNF-alpha wells 100; activation, % at 7.58 µM; hit rate 0.37% among 260,000; AID 686992;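 active = mean E-selectin-positive cell signal at least 10% of the positive control, reached in at least 60% of replicates, without over 20% cell loss; inconclusive = no rule given, readout overlaps actives, possibly toxicity-flagged; inactive = the rest, including those meeting only one limit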
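assay system = HUVEC, human umbilical vein endothelial cells | input = 3,000 HUVEC seeded per well | medium = EGM-2 growth medium on 0.1% gelatin-coated wells | dosing = one compound dose added by pin transfer | signal = immunofluorescence imaging | read-out basis = % PE-positive cells | control set = TNF-alpha, DMSO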
GSIS activator: primary screen for activators of insulin secretion dependent on glucose, INS-1E cells, GLuc reporter luminescence | activation, % at 16.6 µM | INS-1E GLuc reporter insulin secretion, 2-3 h | hit rate 0.61% among 370,000;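 active = lowest replicate activation of at least 40%, so every replicate reaches that level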;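 note: 0% = median of neutral control wells and 100% = median of IBMX positive control wells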
RAD54 inh: inhibitors of human RAD54 branch migration. RAD54 Holliday junction branch migration, FAM/BHQ fluorescence. hit rate 0.14% among 360,000. inhibition, % at 10.4 µM. AID 602329. Q92698;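 active = mean normalized replicate activity at least 40 and at least half of replicates scoring 40 or more; inconclusive = only one of the two criteria met; inactive = mean below 40 and under half of replicates reaching 40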;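 note: 0% = median of neutral control wells and 100% = median of positive control wells; inhibitors cause a drop in the FAM fluorescence signal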
* = called active by the depositor; ! = a repeat was not active. Only some compounds are listed: those with a hit (about 2.6% of all), similar ones and a draw of the others.

Results for CCOC(=O)N1CCN(S(=O)(=O)N2CCCC(C(=O)NCc3cc(OC)ccc3OC)C2)CC1 (centres undefined) ?
AF4-AF9 inh: 0.9; rRNA inh HTS: 2.9; RAD52 anneal inh: -0.2; E-sel inducer: -0.2; GSIS activator: 99.4*; RAD54 inh: -0.1

Results for C=C(C)CN1CCN(c2ccc(N3C(=O)CCCC3=O)cc2[N+](=O)[O-])CC1 ?
AF4-AF9 inh: -14.0; rRNA inh HTS: 5.9; RAD52 anneal inh: -10.1; E-sel inducer: 0.0; GSIS activator: 49.6*; RAD54 inh: 1.5

What do the screens show for `FC(F)(F)c1cc(CCN2CCNC[C@@H]2Cc2ccccc2)cc(C(F)(F)F)c1`?
AF4-AF9 inh: 27.2*; rRNA inh HTS: -55.2; RAD52 anneal inh: 42.6; E-sel inducer: 0.0; GSIS activator: 191.1*; RAD54 inh: 5.6

What do the screens show for `c1ccc(Nc2c3c(nc4ccccc24)CCC3)cc1`?
AF4-AF9 inh: 3.3; rRNA inh HTS: -12.5; RAD52 anneal inh: 13.9; GSIS activator: 6.7

What do the screens show for `O=S(=O)(N[C@@H]1CC[C@H](CCn2cc(C3CC3)nn2)O[C@H]1CO)c1ccc(F)cc1`?
AF4-AF9 inh: -1.9; rRNA inh HTS: 1.4; RAD52 anneal inh: 4.3; E-sel inducer: 0.8; GSIS activator: -7.2; RAD54 inh: -2.2

What do the screens show for `COc1ccccc1/C=N/Nc1cc(N(C)C)nc(N(C)C)n1`?
AF4-AF9 inh: 29.0*; rRNA inh HTS: -1.4; RAD52 anneal inh: -4.5; E-sel inducer: -0.2; GSIS activator: 5.4

What do the screens show for `NC(=O)N/N=C/c1cn(-c2ccccc2)nc1-c1cccs1`?
AF4-AF9 inh: 11.9; rRNA inh HTS: -11.3; RAD52 anneal inh: -9.0; E-sel inducer: 3.5; GSIS activator: 2.2

What do the screens show for `O=C(Nc1cccc(-c2nc3ccccc3s2)c1)c1cc(-n2cnnc2)ccc1Cl`?
RAD54 inh: -10.1

Results for O=S(=O)(c1cccs1)N1CCCCN2[C@@H](CO)[C@@H](c3ccc(C4=CCCC4)cc3)[C@@H]2C1 ?
AF4-AF9 inh: 3.3; rRNA inh HTS: -33.5*; RAD52 anneal inh: 41.3; E-sel inducer: -0.7; GSIS activator: -29.4; RAD54 inh: -7.9

What do the screens show for `O=C1/C(=C/c2cccc(F)c2)CSc2sccc21`?
GSIS activator: 42.6*; RAD54 inh: -1.0

How did COc1ccc(N2CCCC2)c(NC(=O)c2ccc([N+](=O)[O-])o2)c1 do in these assays?
AF4-AF9 inh: 32.2*; rRNA inh HTS: 3.7; RAD52 anneal inh: -19.9; GSIS activator: 26.3; RAD54 inh: 9.3

How did O=C(Nc1c(-c2ccccc2)[nH][nH]c1=O)c1ccc(-c2ccccc2)cc1 do in these assays?
AF4-AF9 inh: -2.0; rRNA inh HTS: -14.2*; RAD52 anneal inh: -13.2; E-sel inducer: 0.1; GSIS activator: -15.5

What do the screens show for `CCCCC1C(=O)N(c2ccccc2)N(c2ccc(O)cc2)C1=O` (centres undefined)?
AF4-AF9 inh: -5.2; RAD52 anneal inh: -6.7; E-sel inducer: 152.0*; RAD54 inh: 4.4

What do the screens show for `COc1ccc(OC)c(-c2nnc3n2N=C(c2ccc(OC)c(OC4CCCC4)c2)CS3)c1`?
AF4-AF9 inh: 9.4; rRNA inh HTS: -26.4; RAD52 anneal inh: -15.9; E-sel inducer: -0.4; RAD54 inh: 1.2

What do the screens show for `CCOC(=O)C1(C(N)=O)OC1(c1ccc(Cl)cc1)c1ccccc1Cl` (centres undefined)?
AF4-AF9 inh: 3.7; rRNA inh HTS: -18.7*; RAD52 anneal inh: -14.1; E-sel inducer: -0.1; RAD54 inh: 0.8

Results for CNc1nc(Oc2cccc(F)c2)c2sccc2n1 ?
AF4-AF9 inh: -1.8; rRNA inh HTS: -1.5; RAD52 anneal inh: 11.6; E-sel inducer: -0.1; GSIS activator: 30.9; RAD54 inh: -0.8

What do the screens show for `CC(C)(C)c1ccc(S(=O)(=O)N2CC(C(=O)O)Oc3ccc(Cl)cc32)cc1` (centres undefined)?
AF4-AF9 inh: -2.0; rRNA inh HTS: -7.6; RAD52 anneal inh: -9.7; GSIS activator: 141.6*; RAD54 inh: -0.3

What do the screens show for `COc1cccc(-c2nc(NCc3ccccc3)c3ccccc3n2)c1O`?
AF4-AF9 inh: -0.5; rRNA inh HTS: -0.5; RAD52 anneal inh: -10.2; GSIS activator: 10.2; RAD54 inh: 2.0

How did CN(C)c1ccc([C@@H]2[C@@H]([N+](=O)[O-])[C@H]3C=Cc4ccccc4N3[C@H]2C(=O)c2ccc(Cl)cc2)cc1 do in these assays?
AF4-AF9 inh: 15.2; rRNA inh HTS: -27.6*; RAD52 anneal inh: -24.6; GSIS activator: 30.3; RAD54 inh: 8.7

Results for COc1ccccc1N1CCN(c2ccc(N3C(=O)CCC3=O)cc2[N+](=O)[O-])CC1 ?
AF4-AF9 inh: 10.9; rRNA inh HTS: -7.6; RAD52 anneal inh: -7.4; E-sel inducer: -0.8; GSIS activator: -9.5; RAD54 inh: 2.9

What do the screens show for `C(=N\N=C\c1ccccn1)/c1ccccn1`?
AF4-AF9 inh: -3.6; rRNA inh HTS: 9.9; RAD52 anneal inh: -14.5; GSIS activator: -11.9; RAD54 inh: -0.6

How did COc1cccc(CN(C)Cc2nc3cc(C(F)(F)F)ccc3c(=O)[nH]2)c1 do in these assays?
AF4-AF9 inh: 36.1*; rRNA inh HTS: -7.5; RAD52 anneal inh: -13.9; E-sel inducer: 1.8; GSIS activator: -3.8; RAD54 inh: 1.9

How did O=C(C1CCC1)N1CCCCN2[C@@H](CO)[C@H](c3ccc(C#CC4CCCC4)cc3)[C@@H]2C1 do in these assays?
AF4-AF9 inh: 9.8; RAD52 anneal inh: 46.4; RAD54 inh: 4.4

How did COc1ccc(C)cc1NC(=O)C1CCN(S(C)(=O)=O)CC1 do in these assays?
AF4-AF9 inh: -3.5; rRNA inh HTS: 8.0; RAD52 anneal inh: -9.1; GSIS activator: 16.6; RAD54 inh: -9.3

What do the screens show for `O=C(C[C@H]1C[C@H]2c3cc(NC(=O)c4ccc5c(c4)OCO5)ccc3O[C@H]2[C@H](CO)O1)NCCc1ccccc1`?
AF4-AF9 inh: -10.0; rRNA inh HTS: -1.0; RAD52 anneal inh: 9.9; E-sel inducer: -0.4; GSIS activator: -2.8; RAD54 inh: 0.5

What do the screens show for `Cc1cc(/C=C2/NC(=O)NC2=O)c(C)n1-c1ccncc1`?
AF4-AF9 inh: 4.3; rRNA inh HTS: -27.5*; RAD52 anneal inh: -13.2; E-sel inducer: 4.3; GSIS activator: 7.9; RAD54 inh: 0.2

How did COc1cc(CC2C(=O)Nc3ccccc32)cc(C)c1O (centres undefined) do in these assays?
AF4-AF9 inh: -0.1; rRNA inh HTS: 5.2; RAD52 anneal inh: -12.7; E-sel inducer: 52.3*; RAD54 inh: -3.2
